# In ChEMBL document CHEMBL4033661, “Small molecules inhibit STAT3 activation, autophagy, and cancer cell anchorage-independent growth” (Bioorg Med Chem, 2017):
# The source made the active and inactive calls. The rule behind the calls is not given here.
# How the values were obtained:
# [1] = test system: MDA-MB-231; test: Cytotoxicity against human MDA-MB-231 cells assessed as cell growth inhibition after 3 days by MTT assay; assay type: functional, cell-based; conditions: MDA-MB-231, 72 h
# Outline: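 MDA-MB-231 cells (10^4/well) in DMEM with 10% FBS at 37 °C, 5% CO2 were plated overnight, then exposed to compounds at the indicated concentrations or 1% DMSO control for 3 d. MTT (5 mg/mL stock) was added for 2 h. Absorbance was read at 570 nm with a 630 nm reference. Values are mean ± SD, n = 3.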
# [2] = target: Calcium/calmodulin-dependent protein kinase type II subunit delta (Homo sapiens, UniProt Q13557); test: Inhibition of CaMK2delta (unknown origin)
# [3] = target: Calcium/calmodulin-dependent protein kinase type II subunit gamma (Homo sapiens, UniProt Q13555); test: Inhibition of CaMK2gamma (unknown origin)
# [4] = target: Tyrosine-protein kinase BTK (Homo sapiens, UniProt Q06187); test: Inhibition of BTK (unknown origin)
# [5] = target: T1, Maternal embryonic leucine zipper kinase (Homo sapiens, UniProt Q14680); test: Inhibition of MELK (unknown origin)
# Target sequence in this assay (Q14680 whole entry): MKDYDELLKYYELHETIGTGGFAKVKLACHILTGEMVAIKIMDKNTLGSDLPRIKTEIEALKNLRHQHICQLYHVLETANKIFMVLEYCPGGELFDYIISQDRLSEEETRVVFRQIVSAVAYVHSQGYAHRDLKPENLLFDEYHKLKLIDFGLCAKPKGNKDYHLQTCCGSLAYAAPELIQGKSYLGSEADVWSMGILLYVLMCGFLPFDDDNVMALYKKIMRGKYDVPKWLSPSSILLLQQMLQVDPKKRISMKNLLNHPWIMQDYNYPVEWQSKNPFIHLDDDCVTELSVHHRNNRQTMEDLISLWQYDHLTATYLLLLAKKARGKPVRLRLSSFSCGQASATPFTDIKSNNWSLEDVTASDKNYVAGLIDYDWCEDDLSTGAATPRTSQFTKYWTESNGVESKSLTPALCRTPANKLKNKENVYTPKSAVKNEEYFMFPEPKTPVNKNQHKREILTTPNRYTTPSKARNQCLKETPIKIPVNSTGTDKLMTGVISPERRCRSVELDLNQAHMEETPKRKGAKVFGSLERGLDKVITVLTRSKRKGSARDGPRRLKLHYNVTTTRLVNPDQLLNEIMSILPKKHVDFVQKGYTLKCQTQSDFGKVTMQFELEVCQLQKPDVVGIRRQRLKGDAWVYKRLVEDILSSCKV
# [6] = target: Cytoplasmic tyrosine-protein kinase BMX (Homo sapiens, UniProt P51813); test: Inhibition of BMX/ETK (unknown origin)
# [7] = target: Tyrosine-protein kinase CSK (Homo sapiens, UniProt P41240); test: Inhibition of CSK (unknown origin)
# [8] = target: Angiopoietin-1 receptor (Homo sapiens, UniProt Q02763); test: Inhibition of TIE2/TEK (unknown origin)
# [9] = target: Insulin receptor (Homo sapiens, UniProt P06213); test: Inhibition of IR (unknown origin)
# [10] = target: T1, Maternal embryonic leucine zipper kinase; test: Inhibition of MELK (unknown origin) at 20 uM relative to control
# Target sequence in this assay (Q14680 whole entry, looked up): as the sequence (Q14680 whole entry) above
# [11] = target: Receptor tyrosine-protein kinase erbB-4 (Homo sapiens, UniProt Q15303); test: Inhibition of ERBB4/HER4 (unknown origin)
# [12] = target: Megakaryocyte-associated tyrosine-protein kinase (Homo sapiens, UniProt P42679); test: Inhibition of CTK/MATK (unknown origin)
# [13] = target: Fibroblast growth factor receptor 1 (Homo sapiens, UniProt P11362); test: Inhibition of FGFR1 (unknown origin)
# Chain of Fibroblast growth factor receptor 1 (P11362 whole entry): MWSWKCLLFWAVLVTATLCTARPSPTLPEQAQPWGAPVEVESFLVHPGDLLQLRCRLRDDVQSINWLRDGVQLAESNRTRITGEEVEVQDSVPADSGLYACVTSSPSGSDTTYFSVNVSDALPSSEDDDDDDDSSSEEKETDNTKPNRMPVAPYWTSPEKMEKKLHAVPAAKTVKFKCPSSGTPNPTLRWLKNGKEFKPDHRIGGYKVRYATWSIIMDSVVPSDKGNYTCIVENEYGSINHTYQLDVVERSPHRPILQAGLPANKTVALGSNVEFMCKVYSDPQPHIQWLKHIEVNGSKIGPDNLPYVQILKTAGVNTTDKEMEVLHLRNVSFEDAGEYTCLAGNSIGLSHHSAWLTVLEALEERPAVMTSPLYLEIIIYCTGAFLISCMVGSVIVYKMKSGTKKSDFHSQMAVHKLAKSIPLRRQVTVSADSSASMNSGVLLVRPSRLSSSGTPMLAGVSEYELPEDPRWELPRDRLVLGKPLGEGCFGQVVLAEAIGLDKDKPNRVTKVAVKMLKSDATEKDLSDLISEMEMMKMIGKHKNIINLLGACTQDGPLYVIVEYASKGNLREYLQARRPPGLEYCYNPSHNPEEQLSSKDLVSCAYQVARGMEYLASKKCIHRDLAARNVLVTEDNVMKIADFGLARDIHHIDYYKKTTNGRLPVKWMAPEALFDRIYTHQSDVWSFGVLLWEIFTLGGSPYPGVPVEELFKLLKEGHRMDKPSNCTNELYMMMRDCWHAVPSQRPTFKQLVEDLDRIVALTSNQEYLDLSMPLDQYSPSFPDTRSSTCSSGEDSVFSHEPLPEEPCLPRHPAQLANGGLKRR
# [14] = target: Tyrosine-protein kinase Blk (Homo sapiens, UniProt P51451); test: Inhibition of BLK (unknown origin)
# [15] = target: Tyrosine-protein kinase Lyn (Homo sapiens, UniProt P07948); test: Inhibition of LYN B (unknown origin)
# [16] = target: Calcium/calmodulin-dependent protein kinase type 1 (Homo sapiens, UniProt Q14012); test: Inhibition of CaMK1alpha (unknown origin)
# Chain of Calcium/calmodulin-dependent protein kinase type 1 (Q14012 whole entry): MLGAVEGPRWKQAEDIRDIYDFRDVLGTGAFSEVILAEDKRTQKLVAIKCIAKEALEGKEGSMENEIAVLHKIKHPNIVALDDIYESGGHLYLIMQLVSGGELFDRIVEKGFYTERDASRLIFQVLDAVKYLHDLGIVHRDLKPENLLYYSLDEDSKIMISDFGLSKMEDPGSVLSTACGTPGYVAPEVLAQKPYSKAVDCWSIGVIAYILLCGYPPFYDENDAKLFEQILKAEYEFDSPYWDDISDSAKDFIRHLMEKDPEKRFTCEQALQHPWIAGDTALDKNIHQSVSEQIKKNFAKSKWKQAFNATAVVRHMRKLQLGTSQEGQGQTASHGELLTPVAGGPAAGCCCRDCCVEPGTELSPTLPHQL
# [17] = target: Tyrosine-protein kinase Fer (Homo sapiens, UniProt P16591); test: Inhibition of FER (unknown origin)
# [18] = test system: MDA-MB-231; test: Cytotoxicity against human MDA-MB-231 cells assessed as inhibition of anchorage-independent colony formation on soft agar after 10 days by crystal violet staining based assay; assay type: functional, cell-based; conditions: MDA-MB-231, 240 h
# Outline: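 Base layer 0.5% agar, top layer 0.3% agar containing the cells, both in DMEM with 10% FBS. Feeding medium held compound at the indicated concentrations or 1% DMSO and was changed twice weekly for 10 d at 37 °C, 5% CO2. Colonies were stained with 0.005% crystal violet and counted under a dissecting microscope. Values are mean ± SE of six fields from two independent samples.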
# [19] = target: T1, Maternal embryonic leucine zipper kinase; test: Inhibition of MELK in human MDA-MB-231 cells assessed as upregulation of p53-dependent p21WAF1/CIP1 expression at 5 uM by Western blot method; assay type: cell-based; conditions: TDE = time-dependent effect
# Outline: (§1)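 Cells were treated at 5 µM over 48 h. Total lysates were made in RIPA with protease/phosphatase inhibitors, 30 µg protein was run on 10% SDS-PAGE and moved to nitrocellulose. Primary antibodies were applied overnight at 4 °C, then IRDye 800 anti-mouse or Alexa Fluor 680 anti-rabbit secondaries for 1 h at RT, with infrared imaging. Actin served as loading control. Band changes are given as percent of control, mean ± SD, n = 2.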
# Target sequence in this assay (Q14680 whole entry, looked up): as the sequence (Q14680 whole entry) above
# [20] = target: T1, Maternal embryonic leucine zipper kinase; test: Inhibition of MELK in human MDA-MB-468 cells assessed as upregulation of p53-dependent p21WAF1/CIP1 expression at 5 uM by Western blot method; assay type: cell-based; conditions: TDE = time-dependent effect; outline: as §1
# Target sequence in this assay (Q14680 whole entry, looked up): as the sequence (Q14680 whole entry) above
# [21] = target: T1, Maternal embryonic leucine zipper kinase; test: Inhibition of MELK in human MDA-MB-468 cells assessed as decrease in cyclin A2 level at 5 uM measured over 48 hrs by Western blot method; assay type: cell-based; outline: as §1
# Target sequence in this assay (Q14680 whole entry, looked up): as the sequence (Q14680 whole entry) above
# [22] = target: T1, Maternal embryonic leucine zipper kinase; test: Inhibition of MELK in human MDA-MB-231 cells assessed as decrease in cyclin A2 level at 5 uM measured over 48 hrs by Western blot method; assay type: cell-based; outline: as §1
# Target sequence in this assay (Q14680 whole entry, looked up): as the sequence (Q14680 whole entry) above
# [23] = target: T1, Maternal embryonic leucine zipper kinase; test: Inhibition of MELK in human MDA-MB-468 cells assessed as decrease in p53 phosphorylation at Ser15 residue at 5 uM by Western blot method; assay type: cell-based; conditions: TDE = time-dependent effect; outline: as §1
# Target sequence in this assay (Q14680 whole entry, looked up): as the sequence (Q14680 whole entry) above
# [24] = test system: MDA-MB-468; test: Effect on p53 levels in human MDA-MB-468 cells at 5 uM up to 48 hrs by Western blot method; assay type: functional, cell-based; outline: as §1
# [25] = target: Tyrosine-protein kinase JAK1 (Homo sapiens) (UniProt P23458); test: Inhibition of JAK1 (unknown origin) at 20 uM
# [26] = target: Tyrosine-protein kinase JAK2 (Homo sapiens) (UniProt O60674); test: Inhibition of JAK2 (unknown origin) at 20 uM
# [27] = target: Tyrosine-protein kinase JAK3 (Homo sapiens) (UniProt P52333); test: Inhibition of JAK3 (unknown origin) at 20 uM
# Chain of Tyrosine-protein kinase JAK3 (Homo sapiens) (P52333 whole entry): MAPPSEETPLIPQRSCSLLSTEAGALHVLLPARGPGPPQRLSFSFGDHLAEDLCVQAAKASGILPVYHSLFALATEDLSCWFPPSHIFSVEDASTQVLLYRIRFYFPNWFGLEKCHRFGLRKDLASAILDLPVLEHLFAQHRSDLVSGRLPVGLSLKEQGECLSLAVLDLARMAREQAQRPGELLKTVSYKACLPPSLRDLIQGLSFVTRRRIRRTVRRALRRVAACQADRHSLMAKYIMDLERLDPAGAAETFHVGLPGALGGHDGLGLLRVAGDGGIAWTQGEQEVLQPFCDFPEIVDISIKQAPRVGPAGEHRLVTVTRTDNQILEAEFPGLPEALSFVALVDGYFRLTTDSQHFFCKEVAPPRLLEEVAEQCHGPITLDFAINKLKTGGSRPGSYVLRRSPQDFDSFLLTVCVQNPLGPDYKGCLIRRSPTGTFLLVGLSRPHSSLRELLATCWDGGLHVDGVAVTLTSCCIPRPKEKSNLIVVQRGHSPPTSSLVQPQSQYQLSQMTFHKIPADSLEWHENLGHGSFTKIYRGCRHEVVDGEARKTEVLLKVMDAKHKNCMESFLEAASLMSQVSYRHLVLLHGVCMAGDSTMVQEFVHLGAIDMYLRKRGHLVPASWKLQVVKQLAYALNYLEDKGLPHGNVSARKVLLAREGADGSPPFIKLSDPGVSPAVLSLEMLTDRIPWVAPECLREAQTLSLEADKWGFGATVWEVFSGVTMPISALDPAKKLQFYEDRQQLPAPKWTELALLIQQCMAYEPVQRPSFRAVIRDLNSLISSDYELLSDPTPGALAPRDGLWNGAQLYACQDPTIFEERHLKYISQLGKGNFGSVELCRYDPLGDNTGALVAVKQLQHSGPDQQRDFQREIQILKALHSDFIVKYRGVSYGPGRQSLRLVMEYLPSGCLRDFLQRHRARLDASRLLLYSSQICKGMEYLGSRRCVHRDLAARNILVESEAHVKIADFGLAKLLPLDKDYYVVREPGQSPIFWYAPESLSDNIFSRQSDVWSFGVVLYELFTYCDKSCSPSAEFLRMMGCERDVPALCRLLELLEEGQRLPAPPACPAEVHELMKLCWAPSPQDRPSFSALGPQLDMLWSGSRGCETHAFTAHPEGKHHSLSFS
# [28] = target: RAC-alpha serine/threonine-protein kinase (Homo sapiens) (UniProt P31749); test: Inhibition of Akt phosphorylation in human MDA-MB-468 cells by Western blot method; assay type: cell-based
# Chain of RAC-alpha serine/threonine-protein kinase (Homo sapiens) (P31749 whole entry): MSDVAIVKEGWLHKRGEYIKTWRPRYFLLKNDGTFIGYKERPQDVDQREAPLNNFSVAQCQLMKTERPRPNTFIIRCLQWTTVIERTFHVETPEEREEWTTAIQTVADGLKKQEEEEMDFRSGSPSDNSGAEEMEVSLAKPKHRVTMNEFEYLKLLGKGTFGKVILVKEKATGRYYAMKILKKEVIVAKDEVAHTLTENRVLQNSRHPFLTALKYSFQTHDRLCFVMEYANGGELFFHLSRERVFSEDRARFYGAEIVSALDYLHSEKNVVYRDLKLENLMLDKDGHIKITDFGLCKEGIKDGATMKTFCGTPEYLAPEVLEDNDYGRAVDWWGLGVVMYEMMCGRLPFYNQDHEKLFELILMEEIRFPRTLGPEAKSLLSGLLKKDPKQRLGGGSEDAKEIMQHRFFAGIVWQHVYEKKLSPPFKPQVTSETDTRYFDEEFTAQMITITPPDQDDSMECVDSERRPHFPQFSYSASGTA
# [29] = target: Signal transducer and activator of transcription 3 (Homo sapiens) (UniProt P40763); test: Inhibition of STAT3 phosphorylation at Tyr705 in human MDA-MB-231 cells at 5 uM measured at 4 hrs by Western blot method; assay type: cell-based
# Chain of Signal transducer and activator of transcription 3 (Homo sapiens) (P40763 whole entry): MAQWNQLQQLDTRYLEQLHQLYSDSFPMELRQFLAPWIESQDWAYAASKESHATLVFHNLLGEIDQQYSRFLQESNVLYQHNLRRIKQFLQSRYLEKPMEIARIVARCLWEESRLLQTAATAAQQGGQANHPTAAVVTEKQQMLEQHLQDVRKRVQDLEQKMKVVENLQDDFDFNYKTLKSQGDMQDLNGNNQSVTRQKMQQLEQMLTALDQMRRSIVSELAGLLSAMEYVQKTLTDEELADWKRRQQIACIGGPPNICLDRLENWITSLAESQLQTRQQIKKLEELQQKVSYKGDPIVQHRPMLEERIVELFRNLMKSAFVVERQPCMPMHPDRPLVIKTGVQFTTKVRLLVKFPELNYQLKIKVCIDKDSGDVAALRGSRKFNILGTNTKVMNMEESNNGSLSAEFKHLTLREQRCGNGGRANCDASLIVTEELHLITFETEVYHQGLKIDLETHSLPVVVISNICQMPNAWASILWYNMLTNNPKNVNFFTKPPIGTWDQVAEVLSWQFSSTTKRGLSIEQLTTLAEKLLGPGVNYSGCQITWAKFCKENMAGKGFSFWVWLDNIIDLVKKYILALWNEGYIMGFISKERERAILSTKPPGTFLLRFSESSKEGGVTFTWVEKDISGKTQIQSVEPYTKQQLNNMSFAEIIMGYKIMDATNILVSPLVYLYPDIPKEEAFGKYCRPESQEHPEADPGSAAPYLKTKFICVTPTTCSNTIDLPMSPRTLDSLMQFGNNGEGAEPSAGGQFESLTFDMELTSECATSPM
# [30] = target: Signal transducer and activator of transcription 3 (Homo sapiens) (UniProt P40763); test: Inhibition of STAT3 phosphorylation at Tyr705 in human MDA-MB-468 cells at 5 uM measured at 4 hrs by Western blot method; assay type: cell-based
# [31] = target: Signal transducer and activator of transcription 3 (Homo sapiens) (UniProt P40763); test: Inhibition of STAT3 phosphorylation in human MDA-MB-231 cells assessed as downregulation of survivin level at 5 uM up to 48 hrs by Western blot method; assay type: cell-based; outline: as §1
# [32] = target: Signal transducer and activator of transcription 3 (Homo sapiens) (UniProt P40763); test: Inhibition of STAT3 phosphorylation in human MDA-MB-468 cells assessed as down regulation of survivin level at 5 uM up to 48 hrs by Western blot method; assay type: cell-based; outline: as §1
# [33] = target: Signal transducer and activator of transcription 3 (Homo sapiens) (UniProt P40763); test: Inhibition of STAT3 phosphorylation in human MDA-MB-231 cells assessed as downregulation of Bcl-XL level at 5 uM up to 48 hrs by Western blot method; assay type: cell-based; outline: as §1
# [34] = target: Signal transducer and activator of transcription 3 (Homo sapiens) (UniProt P40763); test: Inhibition of STAT3 phosphorylation in human MDA-MB-468 cells assessed as down regulation of Bcl-XL level at 5 uM up to 48 hrs by Western blot method; assay type: cell-based; outline: as §1
# [35] = target: Signal transducer and activator of transcription 3 (Homo sapiens) (UniProt P40763); test: Inhibition of STAT3 in human MDA-MB-231 cells assessed as decrease in autophagic flux by measuring accumulation of LC3B-2 level at 5 uM after 4 hrs in presence of bafilomycin A by Western blot method; assay type: cell-based
# Outline: (§2)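 Cells were exposed for 4 h to 5 µM compound, DMSO vehicle, or 1% O2 as hypoxic autophagy control. Bafilomycin A1 (100 nM) was added 4 h before harvest. Lysis was in NP40 buffer with protease/phosphatase inhibitors, then 16,300g spin for 15 min at 4 °C, SDS-PAGE and PVDF transfer. Blots were probed overnight at 4 °C with anti-LC3B (1:3000), then HRP secondary (1:10,000) for 2 h, with ECL detection of LC3B-I and LC3B-II.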
# [36] = target: Signal transducer and activator of transcription 3 (Homo sapiens) (UniProt P40763); test: Inhibition of STAT3 in human MDA-MB-468 cells assessed as decrease in autophagic flux by measuring accumulation of LC3B-2 level at 5 uM after 4 hrs in presence of bafilomycin A by Western blot method; assay type: cell-based; outline: as §2
# [37] = target: Signal transducer and activator of transcription 3 (Homo sapiens) (UniProt P40763); test: Inhibition of STAT3 at Tyr705 in human MDA-MB-231 cells at 5 uM after 8 hrs by Western blot method; assay type: cell-based
# [38] = target: Signal transducer and activator of transcription 3 (Homo sapiens) (UniProt P40763); test: Inhibition of STAT3 at Tyr705 in human MDA-MB-468 cells at 5 uM after 8 hrs by Western blot method; assay type: cell-based
# [39] = target: Signal transducer and activator of transcription 3 (Homo sapiens) (UniProt P40763); test: Inhibition of [gamma32P]-ATP labelled DNA binding to STAT3 dimer (unknown origin) at 5 uM after 4 hrs by electrophoretic mobility shift assay
# Outline: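 STAT3 consensus oligonucleotide was 5'-labeled with [γ-32P]ATP using polynucleotide kinase. Nuclear protein (2 µg) was incubated with probe for 30 min on ice in 10 mM Tris, 50 mM KCl, 1 mM DTT, 50 µM EDTA, 50 ng/µL poly(dI-dC), pH 7.5. Samples were run on a 4% native polyacrylamide gel in Tris-glycine-EDTA, then the gel was dried and autoradiographed.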
compound,measurement,setting,value
CCN(CC)CCNc1nc(/C=C/c2ccc(Cl)cc2)nc2cc3ccccc3cc12,IC50,[1],< 10 µM
CCN(CC)CCCC(C)Nc1nc(/C=C/c2c(Cl)cc(Cl)cc2Cl)nc2ccc(N)cc12 (stereo not drawn),IC50,[2],9.1 µM
same,IC50,[3],9.2 µM
same,IC50,[4],6.7 µM
same,IC50,[5],1.4 µM
same,IC50,[6],1.9 µM
same,IC50,[7],> 100 µM
same,IC50,[8],1.8 µM
same,IC50,[9],> 100 µM
same,inhibition,[10],> 98%
same,IC50,[11],23.9 µM
same,IC50,[12],14.7 µM
same,IC50,[13],9 µM
same,IC50,[14],8.8 µM
same,IC50,[15],10.5 µM
same,IC50,[16],6.9 µM
same,IC50,[17],42.7 µM
same,IC50,[1],2 µM
same,IC50,[18],3 to 7 µM
same,inhibition,[19],Tde
same,inhibition,[20],Tde
same,inhibition,[21],Active
same,inhibition,[22],Active
same,inhibition,[23],Tde
same,Activity,[24],inactive
same,inhibition,[25],inactive
same,inhibition,[26],inactive
same,inhibition,[27],inactive
same,inhibition,[28],inactive
same,inhibition,[29],Active
same,inhibition,[30],Active
same,inhibition,[31],Active
same,inhibition,[32],Active
same,inhibition,[33],Active
same,inhibition,[34],Active
same,inhibition,[35],Active
same,inhibition,[36],Active
same,inhibition,[37],inactive
same,inhibition,[38],inactive
CC1CCN(c2nc(/C=C/c3ccccc3)nc3ccccc23)CC1,IC50,[1],> 10 µM
CCN(CC)CCCCNc1nc(/C=C/c2c(Cl)cc(Cl)cc2Cl)nc2ccc(N)cc12,IC50,[5],2.1 µM
C(=C\c1nc(N2CCCC2)c2ccccc2n1)/c1ccccc1,IC50,[1],< 10 µM
Nc1ccc2nc(/C=C/c3ccc(C(F)(F)F)cc3)nc(NCCCN3CCOCC3)c2c1,IC50,[5],3.5 µM
CCN(CC)CCCC(C)Nc1nc(/C=C/c2ccccc2)nc2cc(Cl)ccc12 (stereo not drawn),inhibition,[19],Tde
same,inhibition,[20],Tde
same,inhibition,[21],Active
same,inhibition,[22],Active
same,inhibition,[23],Tde
same,inhibition,[39],Active
same,inhibition,[28],inactive
same,inhibition,[29],Active
same,inhibition,[30],Active
same,inhibition,[31],Active
same,inhibition,[32],Active
same,inhibition,[33],Active
same,inhibition,[34],Active
same,inhibition,[37],inactive
same,inhibition,[38],inactive
